Test results from ChEMBL document CHEMBL1130270, “Design of [R-(Z)]-(+)-alpha-(methoxyimino)-1-azabicyclo[2.2.2]octane-3-acetonitri le (SB 202026), a functionally selective azabicyclic muscarinic M1 agonist incorporating the N-methoxy imidoyl nitrile group as a novel ester bioisostere” (J Med Chem, 1997).

Tests used:
[1] = target: Muscarinic acetylcholine receptor; test: In vitro affinity evaluated using [3H]- oxotremorine as radioligand in rat cerebral cortex for muscarinic acetylcholine receptor; type: tissue-based
[2] = target: Muscarinic acetylcholine receptor; test: In vitro affinity evaluated using [3H]- quinuclidinyl benzilate as radioligand in rat cerebral cortex for muscarinic acetylcholine receptor; type: tissue-based
[3] = target: T1, Muscarinic acetylcholine receptor M1 (Homo sapiens, UniProt P11229); test: In vitro affinity against human Muscarinic acetylcholine receptor M1 using quinuclidynyl benzylate (QNB)
T1 sequence (P11229 whole entry): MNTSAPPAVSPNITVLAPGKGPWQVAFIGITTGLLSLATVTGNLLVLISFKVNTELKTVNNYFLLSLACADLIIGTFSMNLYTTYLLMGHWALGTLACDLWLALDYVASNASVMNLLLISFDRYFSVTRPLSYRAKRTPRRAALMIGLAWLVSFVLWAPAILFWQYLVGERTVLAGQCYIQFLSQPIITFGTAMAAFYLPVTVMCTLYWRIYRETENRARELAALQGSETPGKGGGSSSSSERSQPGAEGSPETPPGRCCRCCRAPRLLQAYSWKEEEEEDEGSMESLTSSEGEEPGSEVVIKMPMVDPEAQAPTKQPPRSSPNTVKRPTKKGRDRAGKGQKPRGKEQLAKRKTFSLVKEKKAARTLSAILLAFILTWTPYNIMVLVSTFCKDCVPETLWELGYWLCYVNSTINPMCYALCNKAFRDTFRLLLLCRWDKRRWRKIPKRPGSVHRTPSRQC

[4] = target: T2, Muscarinic acetylcholine receptor M3 (Homo sapiens, UniProt P20309); test: In vitro affinity is evaluated, using quinuclidynyl benzylate (QNB) as radioligand in human cloned Muscarinic acetylcholine receptor M3
[5] = target: T3, Muscarinic acetylcholine receptor M2 (Homo sapiens, UniProt P08172); test: In vitro affinity is evaluated, using quinuclidynyl benzylate (QNB) as radioligand in human cloned Muscarinic acetylcholine receptor M2
T3 sequence (P08172 whole entry): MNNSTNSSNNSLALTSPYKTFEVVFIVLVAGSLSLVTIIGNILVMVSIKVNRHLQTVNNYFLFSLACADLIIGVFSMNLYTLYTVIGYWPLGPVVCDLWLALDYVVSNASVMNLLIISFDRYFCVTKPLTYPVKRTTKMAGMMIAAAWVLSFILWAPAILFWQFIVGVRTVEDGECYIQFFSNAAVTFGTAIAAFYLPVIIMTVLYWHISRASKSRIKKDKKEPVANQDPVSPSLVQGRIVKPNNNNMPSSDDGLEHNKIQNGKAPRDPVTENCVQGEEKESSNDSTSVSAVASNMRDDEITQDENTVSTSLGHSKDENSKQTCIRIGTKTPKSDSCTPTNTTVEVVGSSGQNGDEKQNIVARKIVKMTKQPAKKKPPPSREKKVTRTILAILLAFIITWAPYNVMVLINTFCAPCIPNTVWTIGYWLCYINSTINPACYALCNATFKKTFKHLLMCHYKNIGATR

[6] = target: T4, Muscarinic acetylcholine receptor M4 (Homo sapiens, UniProt P08173); test: In vitro affinity is evaluated, using quinuclidynyl benzylate (QNB) as radioligand in human cloned Muscarinic acetylcholine receptor M4
T4 sequence (P08173 whole entry): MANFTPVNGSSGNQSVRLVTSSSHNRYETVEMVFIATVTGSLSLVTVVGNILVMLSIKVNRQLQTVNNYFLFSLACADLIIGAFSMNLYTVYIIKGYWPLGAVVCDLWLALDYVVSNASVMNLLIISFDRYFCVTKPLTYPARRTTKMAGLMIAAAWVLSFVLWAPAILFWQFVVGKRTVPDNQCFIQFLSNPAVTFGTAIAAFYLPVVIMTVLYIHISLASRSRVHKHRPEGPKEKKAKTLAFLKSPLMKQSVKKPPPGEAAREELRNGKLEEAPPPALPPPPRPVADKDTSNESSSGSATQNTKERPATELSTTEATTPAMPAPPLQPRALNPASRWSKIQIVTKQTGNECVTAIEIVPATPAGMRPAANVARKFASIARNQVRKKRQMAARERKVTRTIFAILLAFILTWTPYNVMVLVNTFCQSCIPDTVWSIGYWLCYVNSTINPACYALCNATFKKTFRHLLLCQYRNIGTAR

Rattus norvegicus [7] = test: Dose producing 50% fall in blood pressure in anesthetized rats; type: functional
Method in brief: (§1)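 Male Hooded Lister rats (300-380 g) under urethane anaesthesia, 37 °C. Increasing iv doses via femoral vein at 45 min intervals. BP recorded from carotid artery; HR derived from the BP signal. Peak effect within 1 min, expressed as % of predose. Value is the dose giving a transient 50% fall in mean BP or HR; 95% confidence limits.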

Rattus norvegicus [8] = test: Dose producing 50% fall in heart rate in anesthetized rats; type: functional; method in brief: as §1
Rattus norvegicus [9] = test: Dose producing […] rhythmic slow wave activity in anesthetized rats; type: functional
[10] = Ratio of 50% fall blood pressure to that of rhythmic slow wave activity in anesthetized rats; type: functional
Method in brief: (§2)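 Same anaesthetized-rat dosing as above. Ratio of iv dose giving a transient 50% fall in BP (or HR) to the iv dose giving an arecoline-equivalent (0.32 mg/kg) change in hippocampal theta power.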

[11] = Ratio of 50% fall in heart rate to that of […] slow wave activity in anesthetized rats; type: functional; method in brief: as §2
Rattus norvegicus [12] = test: Dose producing 50 % fall in heart rate in anesthetized rats; type: functional; method in brief: as §1
[13] = Ratio of IC50 QNB to that of OXO-M was determined; type: functional
Method in brief: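 Rat cerebral cortex binding: IC50 for displacement of the antagonist [3H]QNB divided by IC50 for displacement of the agonist [3H]oxotremorine-M, used as an efficacy index.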

[14] = Ratio of 50% fall in blood pressure to that of rhythmic slow wave activity in anesthetized rats; type: functional; method in brief: as §2
[15] = Ratio of 50% fall in heart rate to that of in blood pressure in anesthetized rats; type: functional
[16] = Partition coefficient is determined in octanol/buffer solution at pH 12; type: physicochemical
[17] = target: T2, Muscarinic acetylcholine receptor M3; test: In vitro affinity is evaluated, using quinuclidynyl benzylate (QNB)radioligand in human cloned Muscarinic acetylcholine receptor M3
Method in brief: (§3)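 Membranes from CHO cells transfected with human m2, m3 or m4 receptors, prepared in 50 mM Tris (pH 7.4 at 37 °C). Displacement of 0.1 nM [3H]QNB; nonspecific binding defined with atropine sulfate. Incubated to equilibrium at 37 °C, ended by rapid vacuum filtration.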

[18] = target: T3, Muscarinic acetylcholine receptor M2; test: In vitro affinity is evaluated, using quinuclidinyl benzilate (QNB) as radioligand in human cloned Muscarinic acetylcholine receptor M2; method in brief: as §3
[19] = target: T4, Muscarinic acetylcholine receptor M4; test: In vitro affinity is evaluated, using quinuclidynyl benzylate (QNB) radioligand in human cloned Muscarinic acetylcholine receptor M4; method in brief: as §3
Mus musculus [20] = test: Tremorigenic effects were assessed in mice after subcutaneous administration of the compound; type: functional; details: sc
Method in brief: (§4)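 Male CD1 mice (25-35 g), dosed sc. Tremor scored subjectively: 0 absent, 1 mild, 2 moderate, 3 severe.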

Rattus norvegicus [21] = test: Extrapyramidal effects was assessed from the dose producing tremors in anesthetized rats
Rattus norvegicus [22] = species: Rattus norvegicus; test: Dose inducing hippocampal rhythmic slow wave activity; type: functional, Hippocampus
Method in brief: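 Male Hooded Lister rats (300-380 g) under urethane anaesthesia, pretreated with atropine methyl nitrate 0.1 mg/kg iv. Dosing iv via femoral vein, saline vehicle. Bipolar electrode in right hippocampal CA1; EEG sampled at 128 Hz. Read-out is change in mean theta power (3–7 Hz).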

Rattus norvegicus [23] = test: Dose producing 50 % fall in mean blood pressure in anesthetized rats; type: functional; method in brief: as §1
[24] = Dissociation constant is the negative logarithm of the equilibrium coefficient of the neutral and charged forms of the compound; type: physicochemical
[25] = Distribution coefficient is the ratio of concentration in lipid phase to the concentration of compound in aqueous phase.; type: physicochemical
Method in brief: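 Calculated for pH 7.3, not measured. D is the concentration of compound in the lipid phase divided by the concentration of all species in the aqueous phase.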

Mus musculus [26] = species: Mus musculus; test: Extrapyramidal effects was assessed from the dose producing tremors; type: functional; method in brief: as §4
Rattus norvegicus [27] = species: Rattus norvegicus; test: Dose producing […] rhythmic slow wave activity in rat

T2 sequence (P20309 whole entry): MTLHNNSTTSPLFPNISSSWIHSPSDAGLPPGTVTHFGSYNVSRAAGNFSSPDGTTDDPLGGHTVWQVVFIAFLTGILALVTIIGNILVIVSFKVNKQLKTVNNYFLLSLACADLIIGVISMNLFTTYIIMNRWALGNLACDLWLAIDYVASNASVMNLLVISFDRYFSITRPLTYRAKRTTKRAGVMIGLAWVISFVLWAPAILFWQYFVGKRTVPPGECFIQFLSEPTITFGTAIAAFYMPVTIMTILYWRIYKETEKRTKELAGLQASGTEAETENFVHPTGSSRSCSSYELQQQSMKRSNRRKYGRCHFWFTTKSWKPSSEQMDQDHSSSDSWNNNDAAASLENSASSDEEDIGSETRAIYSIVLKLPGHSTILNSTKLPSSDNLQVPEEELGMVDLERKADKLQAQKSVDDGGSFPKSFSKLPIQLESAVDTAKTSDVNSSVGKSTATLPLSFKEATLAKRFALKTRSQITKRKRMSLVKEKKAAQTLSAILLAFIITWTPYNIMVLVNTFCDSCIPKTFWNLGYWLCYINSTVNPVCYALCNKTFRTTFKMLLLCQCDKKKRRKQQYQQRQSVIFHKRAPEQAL

Row | Structure (SMILES) | IC50 [1] [nM] | IC50 [2] [nM] | ED50 (Rattus norvegicus [7]) [mg/kg] | ED50 (Rattus norvegicus [8]) [mg/kg] | ED Arec (Rattus norvegicus [9]) [mg/kg] | Ratio [10] | Ratio [11] | also measured
1 | CO/N=C(\C#N)[C@H]1CN2CC[C@H]1C2 | 23 | 2300 | 0.015 | 0.009 | 0.0032 | 4.7 | 2.8 | IC50 [3]: 1180 nM; IC50 [4]: 380 nM; IC50 [5]: 610 nM; IC50 [6]: 800 nM
2 | C=CCO/N=C/[C@H]1CN2CC[C@H]1C2 | 250 | 9700 |  |  |  |  |  | 
3 | CCO/N=C/[C@H]1CN2CC[C@H]1C2 |  |  |  |  |  |  |  | ED50 (Rattus norvegicus [12]): > 1.8 mg/kg; Ratio [13]: 23; Ratio [14]: >7.8; Ratio [15]: >7.8
4 | CO/N=C(\C#N)C12CCCN(CC1)C2 (centres undefined) |  |  |  | 0.01 |  | 4 | 2 | logD [16]: 1.49; IC50 [3]: 99 nM; IC50 [17]: 28 nM; IC50 [18]: 31 nM; IC50 [19]: 49 nM
5 | CC#CCO/N=C/[C@H]1CN2CC[C@H]1C2 | 115 | 2900 |  |  |  |  |  | 
6 | CO/N=C(/C#N)C1CN2CCC1CC2 (centres undefined) | 240 | 1300 |  |  |  |  |  | 
7 | CO/N=C(\C#N)[C@H]1CN2CCC1CC2 [SABCOMELINE] | 14 | 310 |  |  |  | >18.8 | >18.8 | ED50 (Mus musculus [20]): > 10 mg/kg; IC50 [3]: 170 nM; IC50 [4]: 60 nM; IC50 [5]: 180 nM; IC50 [6]: 90 nM; ED50 (Rattus norvegicus [21]): 0.12 mg/kg; ED50 (Rattus norvegicus [12]): > 0.32 mg/kg; ED Arec (Rattus norvegicus [22]): 0.017 mg/kg; ED50 (Rattus norvegicus [23]): > 0.32 mg/kg
8 | CO/N=C(\Br)[C@@H]1CN2CC[C@H]1C2 | 170 | 2300 |  |  |  |  |  | 
9 | CO/N=C(\C#N)C12CCN(CC1)C2 |  |  | 0.01 | 0.0044 | 0.0056 | 1.8 | 0.79 | IC50 [3]: 1650 nM; IC50 [4]: 300 nM; IC50 [5]: 240 nM; IC50 [6]: 495 nM
10 | CO/N=C(\C)C1CN2CCC1CC2 (centres undefined) |  |  | > 0.32 | > 0.32 |  | >1 | >1 | logD [16]: 1.88
11 | CO/N=C/[C@H]1CN2CC[C@H]1C2 |  |  |  |  |  |  |  | IC50 [3]: 10000 nM; IC50 [4]: 2200 nM; IC50 [5]: 220 nM; IC50 [6]: 1100 nM; Ratio [15]: 1.5
12 | CO/N=C(\Cl)[C@@H]1CN2CC[C@H]1C2 | 100 | 8880 |  |  |  |  |  | 
13 | COC(=O)C1=CCCN(C)C1 [ARECOLINE] |  |  | 0.022 | 0.024 | 0.32 |  |  | 
14 | CO/N=C(\F)[C@H]1CN2CC[C@H]1C2 | 8.5 |  |  |  |  |  |  | 
15 | CO/N=C(\C#N)[C@@H]1CN2CC[C@H]1C2 | 21 | 3175 | 0.024 | 0.021 | 0.005 | 4.8 | 4.2 | IC50 [3]: 1500 nM; IC50 [4]: 1200 nM; IC50 [5]: 700 nM; IC50 [6]: 975 nM
16 | CO/N=C(/C)C12CCCN(CC1)C2 (centres undefined) | 46 | 3400 | 0.068 | 0.042 | 0.068 | 1 | 0.6 | pKa [24]: 10.1; logD [16]: 1.65; logD [25]: -1.13
17 | CO/N=C(\C#N)[C@@H]1CN2CCC1CC2 | 140 | 1130 | > 1 | > 1 | >1 |  |  | 
18 | CO/N=C(\Cl)C12CCCN(CC1)C2 (centres undefined) |  |  |  | 0.24 | 0.032 | 10 | 8.3 | logD [16]: 2.12
19 | CCN1C(=O)CC2(CCN(C)CC2)C1=O |  |  |  |  |  |  |  | Activity (Mus musculus [26]): 8.6; ED50 (Mus musculus [20]): 3.8 mg/kg; ED Arec (Rattus norvegicus [27]): 0.35 mg/kg
20 | CO/N=C(\C#N)C1CN2CCC1CC2 (centres undefined) |  |  |  | > 0.56 |  | >10.9 | >10.9 | logD [16]: 1.56
21 | C#CCO/N=C/[C@H]1CN2CC[C@H]1C2 |  |  |  |  |  |  |  | Ratio [15]: 3.7
22 | CO/N=C(\F)C12CCCN(CC1)C2 (centres undefined) |  |  |  | 0.024 |  |  | 2 | logD [16]: 1.01
23 | O=C1CCCN1CC#CCN1CCCC1 [OXOTREMORINE] |  |  |  |  |  |  |  | Activity (Mus musculus [26]): 3; ED50 (Mus musculus [20]): 0.07 mg/kg; ED Arec (Rattus norvegicus [27]): 0.023 mg/kg
